The values below come from ChEMBL document CHEMBL1914311, “Sugar-based peptidomimetics inhibit amyloid β-peptide aggregation” (Eur J Med Chem, 2011).

A short description of data set [1]: Inhibition of amyloid beta (1 to 40) fibril formation at 1:1 protein to compound ratio by thioflavin T fluorescence assay relative to untreated control. The note with it: concentration not given here. In a few lines:
(§1)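 HFIP-pretreated synthetic Aβ1-40 (DMSO stock) was used at 20 μM with compound at 1:1 or 1:0.1 peptide:compound ratios. The mixture contained 10 μM ThT in 10 mM Tris/HCl, 100 mM NaCl, pH 7.4, with 2.5% DMSO final. Fluorescence (ex 440, em 485 nm) was followed over time on aliquots, 2–6 runs on different days. Lag extension was taken as t(+compound)/t(alone), and plateau reduction as a percent decrease versus peptide alone.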

Data set [2] deals with T1, Islet amyloid polypeptide (Homo sapiens) (UniProt P10997).
T1 sequence (whole entry): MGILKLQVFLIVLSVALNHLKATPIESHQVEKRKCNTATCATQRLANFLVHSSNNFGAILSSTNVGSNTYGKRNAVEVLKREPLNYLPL
The data set is described as follows: Inhibition of IAPP fibril formation assessed as inhibition of aggregate formation at 1:10 protein to compound ratio by thioflavin T fluorescence assay relative to untreated control. The note with it: concentration not given here. In a few lines:
(§2)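 IAPP was made synthetic with an amidated C-terminus, pretreated with HFIP, and taken up in DMSO. It was used at 5 μM with 10 μM ThT in 10 mM Tris/HCl, 100 mM NaCl, pH 7.4, with 2.5% DMSO final. Compound was added at a 1:10 peptide:compound ratio. Fluorescence was read over time (ex 440, em 485 nm), 2–6 runs on different days. Lag extension was calculated as t(+compound)/t(alone). Plateau reduction was (F − F+compound)/F × 100%.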

Data set [3] is described as follows: Binding affinity to amyloid beta (1 to 40) at 1 mM by STD-NMR spectroscopy. Put shortly:
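1D saturation transfer difference NMR was run in 50 mM sodium phosphate, 150 mM NaCl, pH 7.0, 10% D2O. Compound was at 1 mM and Aβ1-40 at 0.25 mM. Saturation used a cascade of Gaussian selective pulses (50 ms each, B1 0.16 kHz) lasting 2 s in total, applied alternately at -1 and +30 ppm. Compound-alone spectra served as control.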

In data set [4] the target is T1, Islet amyloid polypeptide (Homo sapiens). The data set can be described thus: Inhibition of IAPP fibril formation assessed as fold increase in lag time for aggregate formation at 1:10 protein to compound ratio by thioflavin T fluorescence assay relative to untreated control. In a few lines: as §2
Data set [5] in a line: Binding affinity to amyloid beta (1 to 40) assessed as negative chemical shift at 1 mM by 2D NOESY spectroscopy analysis. Put shortly:
(§3)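 Synthetic C-terminally amidated Aβ1-40 was studied by NMR in 50 mM sodium phosphate, 150 mM NaCl, pH 7.0, with 10% D2O. 2D NOESY spectra were recorded with a 0.2 s mixing time.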

A short description of data set [6]: Inhibition of amyloid beta (1 to 40) fibril formation assessed as appearance of spherical aggregates at 1:01 protein to compound ratio after 1 to 2 days by transmission electron microscopy analysis.
Data set [7] has as its target T1, Islet amyloid polypeptide (Homo sapiens). The data set is described as follows: Inhibition of IAPP fibril formation at 1:10 protein to compound ratio after 24 hrs by transmission electron microscopy analysis. Put shortly: (§4)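 IAPP and compound (1:10) were incubated under the ThT assay conditions: 10 mM Tris·HCl, 100 mM NaCl, pH 7.4. Aliquots were taken at 3 h and 24 h, adsorbed onto carbon-coated copper grids for 2 min, negatively stained, and imaged by transmission electron microscopy.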

Data set [8] can be described thus: Inhibition of amyloid beta (1 to 40) fibril formation assessed as appearance of spherical aggregates at 1:1 protein to compound ratio after 1 to 2 days by transmission electron microscopy analysis. Put shortly: (§5)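 Aβ1-40 and compound were incubated at a 1:1 ratio in 10 mM Tris·HCl, 100 mM NaCl, pH 7.4, under the ThT assay conditions. Aliquots were taken after 1 day, 2 days and 2 weeks. They were adsorbed onto carbon-coated grids for 2 min, negatively stained, and imaged by TEM.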

Data set [9] in a line: Inhibition of amyloid beta (1 to 40) fibril formation assessed as appearance of spherical aggregates at 1:1 protein to compound ratio after 2 weeks by transmission electron microscopy analysis. In a few lines:
as §5

Data set [10] can be described thus: Inhibition of amyloid beta (1 to 40) fibril formation assessed as lag time for aggregate formation at 1:0.1 protein to compound ratio by thioflavin T fluorescence assay relative to untreated control. In a few lines:
as §1

Data set [11] can be described thus: Binding affinity to amyloid beta (1 to 40) at 1:20 protein to compound ratio after 2 weeks by STD-NMR spectroscopy. In a few lines:
(§6)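 STD-NMR used diluted Aβ1-40 (30 μM) at a 1:20 peptide:compound ratio, followed over time. Buffer was 50 mM sodium phosphate, 150 mM NaCl, pH 7.0, 10% D2O. A cascade of Gaussian selective pulses (50 ms, B1 0.16 kHz, 2 s total) was applied alternately at -1 and +30 ppm.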

Data set [12] can be described thus: Solubility of compound in water. The note with it: buffer. Format: physicochemical.
The nature of data set [13]: Binding affinity to amyloid beta (1 to 40) at 1:20 protein to compound ratio up to 1 hr by STD-NMR spectroscopy. In a few lines:
as §6

Data set [14] is described as follows: Inhibition of amyloid beta (1 to 40) fibril formation assessed as appearance of spherical aggregates at 1:01 protein to compound ratio after 2 weeks by transmission electron microscopy analysis.
Data set [15] can be described thus: Inhibition of amyloid beta (1 to 40) fibril formation assessed as lag time for aggregate formation at 1:1 protein to compound ratio by thioflavin T fluorescence assay relative to untreated control. In a few lines:
as §1

Data set [16] can be described thus: Binding affinity to amyloid beta (1 to 40) assessed as negative chemical shift by NMR spectroscopy analysis. Put shortly: as §3
The target in data set [17] is T1, Islet amyloid polypeptide (Homo sapiens). The data set can be described thus: Inhibition of IAPP fibril formation at 1:10 protein to compound ratio after 3 hrs by transmission electron microscopy analysis. Put shortly:
as §4

A short description of data set [18]: Inhibition of amyloid beta (1 to 40) fibril formation assessed as fold increase in lag time for aggregate formation at 1:1 protein to compound ratio by thioflavin T fluorescence assay relative to untreated control. In a few lines: as §1

Calls of active or inactive are those of the source. The rule behind the calls is not given here. Numbered stars: 1 amine (or outer) side, 2 acyl side, 3 side chain; on linkers, the order of the positions; unused ones are H or OH. Square brackets hold non-standard residues; d marks the D form. Peptide text beside a SMILES is read from it. * marks the point of attachment. X1 = O=C(CCOC[C@H]1O[C@@H](OCCCN[*:1])[C@H](O)[C@@H](O)[C@@H]1O)[*:2]; X2 = O=C(CCOC[C@H]1O[C@@H](OCCN[*:1])[C@H](O)[C@@H](O)[C@@H]1O)[*:2]; X3 = O=C(CCOC[C@H]1O[C@H](OCCCN[*:1])[C@H](O)[C@@H](O)[C@@H]1O)[*:2]; X4 = O=C(CCOC[C@H]1O[C@H](OCCN[*:1])[C@H](O)[C@@H](O)[C@@H]1O)[*:2]; Boc = CC(C)(C)OC(=O)*

`COC(=O)[C@H](CC(C)C)NC(=O)[C@@H](NC(=O)CCOC[C@H]1O[C@@H](OCCCNC(=O)[C@@H](NC(=O)[C@H](C)NC(=O)OC(C)(C)C)C(C)C)[C@H](O)[C@@H](O)[C@@H]1O)C(C)C` (Boc-AV[X1]VL-OMe): the values for the inhibition in data set [1] and in [2] were 52% and 5%, respectively. The result in [3], in data set [5] and in [11] was Active. Besides, the fold change (FC) in [4] is 1; in data set [18], 3. Besides, the inhibition entry in [6], in data set [8] and in data set [9] was “Active” in each case. For the same molecule, the inhibition result in data set [7], in data set [14] and in data set [17] was “inactive” throughout. The TIME in data set [10] was determined as 26 h; in data set [15], 41 h. For the same molecule, in data set [12], the solubility entry was “soluble”. For the same molecule, the result in [13] and in [16] was inactive.

With `COC(=O)[C@H](CC(C)C)NC(=O)[C@@H](NC(=O)CCOC[C@H]1O[C@@H](OCCNC(=O)[C@@H](NC(=O)[C@H](C)NC(=O)OC(C)(C)C)C(C)C)[C@H](O)[C@@H](O)[C@@H]1O)C(C)C` (Boc-AV[X2]VL-OMe), the inhibition (as a rule, the drop in the measured response relative to a control, in per cent) in data set [1] was determined as 40%; in data set [2], 1%. In addition, the fold change (FC) in [4] was 1; in data set [18] it was 3.4. In [12], the solubility result was “soluble”.

Take `COC(=O)[C@H](CC(C)C)NC(=O)[C@@H](NC(=O)CCOC[C@H]1O[C@H](OCCCNC(=O)[C@@H](NC(=O)[C@H](C)NC(=O)OC(C)(C)C)C(C)C)[C@H](O)[C@@H](O)[C@@H]1O)C(C)C` (Boc-AV[X3]VL-OMe): the inhibition came to 60% in [1] and 9% in data set [2]. In addition, the fold change (FC) was determined as 1 in data set [4] and 3.4 in data set [18]. Besides, the solubility result in [12] is recorded as “soluble”.

`COC(=O)[C@H](CC(C)C)NC(=O)[C@@H](NC(=O)CCOC[C@H]1O[C@H](OCCNC(=O)[C@@H](NC(=O)[C@H](C)NC(=O)OC(C)(C)C)C(C)C)[C@H](O)[C@@H](O)[C@@H]1O)C(C)C` (Boc-AV[X4]VL-OMe): the inhibition in data set [1] worked out at 22%. Further, in data set [12], the solubility result is reported as “soluble”. In addition, the fold change (FC) in data set [18] amounted to 3.4.
